Consider three compounds from PMC11063762 (Molecular Cancer Therapeutics, 2024).

Entries after “also recorded” stand apart in the source; their conditions may differ.

The subject of data set [1] is panel of enzymes (n = 6). Kind of data set: Off-target selectivity screening, enzyme panel. It counts as biochemical. Conditions: up to 10 μmol/L.
For data set [2], the system named is panel of receptors/transporters (n = 38). Description: Off-target selectivity screening, receptor/transporter binding panel. To be noted: up to 10 μmol/L.
The subject of data set [3] is MDA-MB-231 tumors. Description: MDA-MB-231 TNBC model in chick embryos. It counts as in vivo, chick embryo. To be noted: 15, 90 μg. The procedure, abridged:
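MDA-MB-231 cells were inoculated into fertilized White Leghorn eggs on embryonic day E9. From E11, embryos received vehicle, test compound (15 or 90 μg, every four days, two doses) or paclitaxel positive control (2.1 μg, every other day, four doses). Metastatic invasion into the lower chorioallantoic membrane was assessed. Tumors were dissected on E19.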

In data set [4] the target is T1, METAP2 (Homo sapiens, UniProt P50579). Description: METAP2 aminopeptidase enzyme activity assay. It counts as biochemical.
T1 sequence (P50579 whole entry): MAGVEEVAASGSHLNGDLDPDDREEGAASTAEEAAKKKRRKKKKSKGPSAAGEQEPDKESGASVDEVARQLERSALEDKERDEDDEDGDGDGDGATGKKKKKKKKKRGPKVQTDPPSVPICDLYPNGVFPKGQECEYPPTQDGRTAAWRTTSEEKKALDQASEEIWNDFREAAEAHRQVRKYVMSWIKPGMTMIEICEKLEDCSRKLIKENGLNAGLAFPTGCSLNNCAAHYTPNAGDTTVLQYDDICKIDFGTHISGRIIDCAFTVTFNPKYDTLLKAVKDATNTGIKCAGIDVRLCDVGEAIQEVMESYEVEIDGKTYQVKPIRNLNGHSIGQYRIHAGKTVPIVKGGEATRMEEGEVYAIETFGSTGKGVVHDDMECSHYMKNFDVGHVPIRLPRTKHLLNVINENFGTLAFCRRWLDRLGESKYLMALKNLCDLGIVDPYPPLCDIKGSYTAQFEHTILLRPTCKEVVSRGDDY
Data set [5] in a line: Rat functional observation battery. It counts as in vivo. Conditions: single dose 3, 10 and 30 mg/kg, 12 and 36 hours post-dose, GLP. The method in brief: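 Under GLP, male experimentally naïve CD [Crl:CD(SD)] rats, about 8 weeks old, received a single s.c. dose of 3, 10 or 30 mg/kg (ten/group). A functional observation battery was run pre-dose (day −1) and at 12 and 36 h post-dose. Mortality, clinical observations and body weights were also recorded.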

For data set [6], the system named is BT-474 tumors. Description: RNA sequencing of BT-474 xenograft tumors. It counts as in vivo, mouse. To be noted: 12 mg/kg, RNA-seq versus vehicle. The method in brief:
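Orthotopic BT-474 tumors came from estrogen-supplemented nude mice dosed s.c. every four days with 12 mg/kg test compound (n = 5) or vehicle (n = 6). At necropsy, tumor portions were snap-frozen and stored at −80°C for RNA isolation and sequencing. Differentially expressed genes versus vehicle were identified, then pathway enrichment analysis was run (pathways with P ≤ 0.01 reported).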

Data set [7] has as its system cathepsin isoforms L, H, C, K, and B. Kind of data set: Enzyme-mediated metabolism of SDX-7320 in vitro. It counts as in vitro ADME, human. To be noted: 0.5 mg/mL SDX-7320, 37°C, LC/MS.
The target in data set [8] is T1, METAP2. Kind of data set: In vitro competition binding to METAP2. To be noted: competition with biotinylated SDX-9280.
Data set [9] in a line: Long-term chemical stability at ambient conditions. It counts as physicochemical.
Data set [10] in a line: CNS exposure. It counts as in vivo. Conditions: rat, intravenous, equimolar small molecule doses. The method in brief: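 Plasma and CSF levels of the small-molecule inhibitor were measured in rats after intravenous dosing of the polymer conjugate, the free inhibitor or a comparator inhibitor, all at equimolar small-molecule doses. CSF was sampled near plasma Tmax. For the rapidly metabolised comparator, its active metabolite (M-IV) was measured rather than the parent.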

The subject of data set [11] is EO771 tumors. Description: EO771 triple-negative breast cancer allograft model. It counts as in vivo, mouse. To be noted: 24 mg/kg SC, Q4D. The method in brief:
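Female C57Bl/6j mice, ovariectomized at 4 weeks, had EO771 cells implanted into the fourth mammary fat pad at about 18 weeks under ether anesthesia. At about 20 mm3, mice (8/group) began s.c. vehicle (5% mannitol/water, Q4D) or test compound (24 mg/kg, Q4D × 4). Tumors were excised on day 15 and formalin-fixed, paraffin-embedded. Sections were immunostained for Ki67 or CD31, scored as positive cells per tissue area. Volume: two-way ANOVA with Sidak. Staining: unpaired t test.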

For data set [12], the target named is cathepsin S (CTSS) (Homo sapiens, UniProt P25774). Kind of data set: Enzyme-mediated metabolism of SDX-7320 in vitro. It counts as in vitro ADME. To be noted: 0.5 mg/mL SDX-7320, 37°C, LC/MS.
Sequence of cathepsin S (CTSS) (P25774 115-331): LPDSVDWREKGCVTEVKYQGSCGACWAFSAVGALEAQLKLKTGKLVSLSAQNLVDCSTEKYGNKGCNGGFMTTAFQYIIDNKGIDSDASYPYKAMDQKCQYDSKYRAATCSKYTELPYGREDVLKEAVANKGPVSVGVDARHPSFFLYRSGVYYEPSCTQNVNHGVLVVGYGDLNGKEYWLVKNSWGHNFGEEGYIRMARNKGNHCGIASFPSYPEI
Data set [13] concerns BT-474 tumors. Description: BT-474 HER-2+, estrogen receptor-positive breast cancer xenograft model. It counts as in vivo, mouse. Conditions: 6, 12 mg/kg, s.c., every four days. The procedure, abridged:
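Female athymic nude mice got a 90-day 0.72 mg β-estradiol pellet s.c. Three days later, 2 × 10^7 cells in 50% Matrigel/50% RPMI1640 went into the fourth mammary fat pad. Mice were randomized at tumors >95 mm3 (8/group). Test compound, freshly prepared in 5% mannitol/water, was given s.c. Q4D × 9. Tumor volume was analysed by mixed-effects model with Dunnett comparisons.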

Data set [14] in a line: Particle size by dynamic light scattering. It counts as physicochemical. Conditions: 5% aqueous mannitol, monomodal.
Data set [15] relates to B16-F10 melanoma cells. Kind of data set: B16-F10 syngeneic lung metastasis model. It counts as in vivo, mouse. To be noted: TNP-470 30 mg/kg every other day x 6, day 15. The method in brief: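 Female C57BL/6NTac mice (8/group) received B16-F10 melanoma cells by tail vein. Cells were grown in DMEM with 5% FBS at 37°C under 5% CO2. Dosing began 24 h after injection: saline vehicle, test compound 25 mg/kg Q4D × 3, and a reference METAP2 inhibitor 30 mg/kg Q2D × 6. Lungs were excised on day 15 and visible metastases counted by stereomicroscope. Two-tailed Student t test.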

The test system of data set [16] is HUVEC. Kind of data set: HUVEC proliferation. Conditions: 72 hours. It counts as cell-based, human. The method in brief:
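HUVEC were grown in EBM-2/EGM-2 with 2% FBS and 2X gentamicin, seeded at 5,000 cells/well and left overnight. Compounds were diluted in DMSO, then in the same medium (final DMSO 0.1%). After 72 h at 37°C, CellTiter 96 Aqueous One reagent was added for 3 h at 37°C and A490 read. The mean A490 of highest-concentration wells was subtracted, and IC50 came from a four-parameter variable-slope log(inhibitor)-response fit.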

Data set [17] concerns the target METAP1 (Homo sapiens, UniProt P53582). Kind of data set: METAP1 aminopeptidase enzyme activity assay. It counts as biochemical. To be noted: up to 1000 nmol/L.
The conditions of data set [18]: cited from earlier work.

With `CO[C@@H]1[C@H](OC(=O)N[C@H]2CC[C@H](N)CC2)CC[C@]2(CO2)[C@H]1[C@@]1(C)O[C@@H]1CC=C(C)C.O=S(=O)(O)c1ccccc1` (relative stereo) [SDX-9402, Fumagill-6-yl N-(trans-4-aminocyclohexyl)carbamate benzenesulfonic acid salt], the “Off-target activity at enzymes” value in data set [1] was “No effect was observed”. Moreover, in [2], the “Off-target activity at receptors/transporters” value is “No effect was observed”.

Regarding “Glycine, N-(2-methyl-1-oxo-2-propen-1-yl)glycyl-L-phenylalanyl-L-leucyl-, 4-nitrophenyl ester, polymer with N-(2-hydroxypropyl)-2-methyl-2-propenamide, reaction products with (3R,4S,5S,6R)-5-methoxy-4-[(2R,3R)-2-methyl-3-(3-methyl-2-buten-1-yl)-2-oxiranyl]-1-oxaspiro[2.5]oct-6-yl N-(trans-4-aminocyclohexyl)carbamate [SDX-7320]”, in data set [3] (every four days, two doses), the “metastasis of MDA-MB-231 tumors (human DNA in lower chorioallantoic membrane)” value is on record as “significantly inhibited metastasis”. Moreover, in [3] (two days prior to termination), the “MDA-MB-231 tumor blood vessel density (angiogenesis)” value is “significant decrease in blood vessel density”. For the same compound, the “Inhibition of METAP2 aminopeptidase enzyme activity” value in data set [4] (up to 10 μg/ml) was “inactive”. In addition, the “neurobehavioral FOB findings” value in data set [5] is given as “No signs of abnormal CNS-related behavioral toxicity; also recorded: no significant behavioral abnormalities”. Besides, the “expression of hypoxia-regulated genes including HIF1α in BT-474 tumors” value in [6] is given as “significantly reduced”. The “release of SDX-7539 from SDX-7320 by cathepsins L, H, C, K, and B” value in data set [7] is recorded as “catalytic activity against SDX-7320”. For the same compound, the “binding to METAP2 by competition ELISA” value in data set [8] was “inactive”. In data set [9], this compound displayed a long-term chemical stability of over 48 months. Further, the “CSF levels of SDX-7539 when dosed as the PDC compared with unconjugated small molecule or TNP-470” value in data set [10] is recorded as “marked reduction in CSF levels”. In addition, the EO771 tumor growth entry in [11] is reported as “significantly inhibited tumor growth”. For the same compound, in data set [11] (anti-angiogenic activity), the “CD31 staining of dissected EO771 tumors” value is reported as “reduced staining”. In addition, the “Ki67 staining of dissected EO771 tumors” value in data set [11] (anti-proliferative activity) is reported as “reduced staining”. In data set [12], the “release of SDX-7539 from SDX-7320 by cathepsin S” value is “most active isoform; also recorded: highest activity”. In addition, the “inhibition of BT-474 tumor growth” value in data set [13] is “significant, dose-dependent inhibition”. Moreover, the “particle size distribution Z-average” value in data set [14] is given as 10 nm.

For the compound `CO[C@@H]1[C@H](OC(=O)NC(=O)CCl)CC[C@]2(CO2)[C@H]1[C@@]1(C)O[C@@H]1CC=C(C)C` [TNP-470, O-(chloroacetyl-carbamoyl) fumagillol], the “outgrowth of B16-F10 melanoma cells in the lungs” value in data set [15] is reported as “identical degree of inhibition”. Further, the “time dependence of IC50 against METAP2” value in data set [4] (hallmark of irreversible enzyme inhibitors) was “time-dependent shifts in IC50”. Further, the “fold less potent than SDX-7539 in HUVEC growth” value in data set [16] was “approximately 3 fold”. In addition, in data set [17], the “Inhibition of METAP1 aminopeptidase activity” value is reported as “neither compound inhibited METAP1”. The “potency in vitro, fold higher than the natural product fumagillin” value in data set [18] is reported as 50 fold.
